A selection: hits, their analogues and other compounds. The true share with any hit is near 3.7%.
HMGR II inh = inhibitors of class II HMG-CoA reductase from Enterococcus faecalis; purified E. faecalis HMGR, NADPH absorbance 340 nm kinetic; inhibition, % at 10 µM; 0.41% of 190,000 active;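 active = inhibition above a set limit, the median over all tested compounds plus 3 SD, cut at about 9.5% in these data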;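 note: enzyme runs in reverse so mevalonate oxidation gives rising NADPH absorbance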
INS promoter inh = TRM-6 insulin promoter activity inhibition; TRM-6 cells (human fetal islet line), insulin promoter-eGFP reporter, imaging; reporter expression induced with tamoxifen; inhibition, % at 2 µM; 0.9% of 130,000 active;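 active = inhibition above the mean plus 3 SD, with well images judged a real hit on visual review, cut at about 60% in these data, passing the limit was not always enough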
Yeast lifespan up = yeast lifespan extension | AID 775 | S. cerevisiae growth with nicotinamide, OD615; deaD strain in restrictive glucose medium | 0.68% of 130,000 active | inhibition of the nicotinamide effect, % at 10 µM;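 active = inhibition above a set limit, placed 3 SD over the median of all compounds, cut at about 26% in these data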
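Buffer or medium: CSMM-D glucose medium, restrictive; test system: modified budding yeast, DeaD strain; compound: single dose 10 µM compound, 0.25% DMSO; schedule: culture preincubation 4 h, compound exposure 48 h, both 30 °C; detection: optical density (absorbance) at 615 nm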
Yeast growth inh = yeast BB579 growth reduction in restrictive medium | S. cerevisiae BB579 growth, OD615, 48 h | inhibition, % at 10 µM | 0.51% of 140,000 active | AID 804;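 active = inhibition above a set limit, 3 SD over the mean compound inhibition, cut at about 44% in these data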
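Test system: Saccharomyces cerevisiae DeaD strain BB579, replicative lifespan model yeast | Buffer or medium: Restrictive CSMM-D medium | Doses: One dose, 10 µM compound with 0.25% DMSO | Incubation: 48 h exposure, 30 °C | Detection: Culture absorbance at 615 nm | Control set: Amphotericin B at 10 µg/mL as positive control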
RAM network inh = inhibitors of the yeast RAM network | S. cerevisiae dse1pr::URA3 reporter, 5-FOA growth OD615, 2 d; analog-sensitive cbk1-as2 kinase mutant strain | inhibition, % at 50 µM | 1.8% of 190,000 active;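 active = inhibition above a set limit, 3 SD over mean compound inhibition, cut at about 8.4% in these data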;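 note: inhibition rescues growth on 5-FOA so higher OD means more RAM inhibition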
Hits are given with their value.

For CCOC(=O)c1c(NC(=O)CSc2nnc(-c3ccccc3)o2)sc(C(C)=O)c1C the results were HMGR II inh inactive, INS promoter inh inactive, Yeast lifespan up inactive, Yeast growth inh inactive and RAM network inh inactive.
Screening CC/C(=N\OC(=O)c1ccc(OC(C)C)cc1)c1ccc(C)cc1 returned HMGR II inh inactive, INS promoter inh inactive, Yeast lifespan up inactive, Yeast growth inh inactive and RAM network inh inactive.
Cc1cc(C)nc(N(C#N)S(=O)(=O)c2ccccc2)n1 was read as HMGR II inh inactive, INS promoter inh 82, Yeast lifespan up inactive, Yeast growth inh inactive and RAM network inh inactive.
Screening O=C(O)Cc1ccc2sc(-c3ccccc3)nc2c1 returned HMGR II inh inactive, INS promoter inh inactive, Yeast lifespan up inactive, Yeast growth inh 48.6 and RAM network inh inactive.
`O=C(c1cc(COc2c(F)cccc2F)on1)N1CCC(c2ccccc2Cl)C1` (stereo not given) gave HMGR II inh inactive and RAM network inh 8.4.
CC1CCC2C(=O)N(c3cccc(OS(=O)(=O)c4ccccc4)c3)C(=O)C2C1 (stereo not given) was read as HMGR II inh inactive, Yeast lifespan up inactive, Yeast growth inh inactive and RAM network inh 9.4.
Screening CCC1(c2ccc(F)cc2)NC(=O)N(CC(=O)Nc2ccc(S(N)(=O)=O)cc2)C1=O (stereo not given) returned HMGR II inh inactive and RAM network inh inactive.
O=C(NCCC(c1ccccc1)c1ccccc1)c1ccc(Br)o1 was read as HMGR II inh inactive, INS promoter inh inactive, Yeast lifespan up inactive, Yeast growth inh inactive and RAM network inh 10.
Screening COCCn1c(=NC(=O)c2cc3ccccc3oc2=O)sc2cc(S(N)(=O)=O)ccc21 returned HMGR II inh inactive, INS promoter inh inactive, Yeast lifespan up inactive, Yeast growth inh inactive and RAM network inh inactive.
Screening Oc1cccc(Oc2ncc(C(F)(F)F)cc2Cl)c1 returned HMGR II inh inactive, INS promoter inh inactive and RAM network inh inactive.
`O=C1[C@@H]2[C@@H]3C[C@@H]([C@H]4ON=C(c5ccc(Cl)cc5)[C@@H]34)[C@@H]2C(=O)N1C1CCCCC1` gave HMGR II inh inactive, INS promoter inh inactive, Yeast lifespan up inactive, Yeast growth inh inactive and RAM network inh inactive.
For N#Cc1ccccc1OCCOCCNC1CCCC1 the results were HMGR II inh inactive, INS promoter inh inactive, Yeast lifespan up inactive, Yeast growth inh inactive and RAM network inh inactive.
`CCN(CC)S(=O)(=O)c1ccc(C)c(C(=O)Oc2cccc(-c3cnc4ccccc4n3)c2)c1` gave HMGR II inh inactive, INS promoter inh inactive, Yeast lifespan up inactive, Yeast growth inh inactive and RAM network inh 9.3.
Screening COc1ccc(-c2cc(C(=O)Nc3nc4c(C)cccc4s3)c3ccccc3n2)cc1OC returned HMGR II inh inactive, INS promoter inh inactive, Yeast lifespan up inactive, Yeast growth inh inactive and RAM network inh 8.6.
`COc1ccc(C(=O)c2cc(C(C)=O)c(Nc3ccccc3)s2)cc1` gave HMGR II inh inactive, INS promoter inh inactive, Yeast lifespan up inactive, Yeast growth inh inactive and RAM network inh 9.1.
Screening COc1cc(Br)cc(CNc2ccc(F)c([N+](=O)[O-])c2)c1O returned HMGR II inh inactive, INS promoter inh inactive and RAM network inh 8.9.
Screening Cn1cc([N+](=O)[O-])c(C(=O)Nc2ccc(C3CCCCC3)cc2)n1 returned HMGR II inh 11 and RAM network inh inactive.
Screening CCOc1ccccc1NC(=S)/C(=C(\[O-])c1ccc2c(c1)OCCO2)[n+]1ccc(CC)cc1 returned HMGR II inh inactive, Yeast lifespan up inactive, Yeast growth inh inactive and RAM network inh inactive.
Screening O=c1c2ccccc2nnn1CSc1ccc2ccccc2n1 returned HMGR II inh inactive, INS promoter inh inactive, Yeast lifespan up inactive, Yeast growth inh inactive and RAM network inh inactive.
Screening COc1ccc(N2C(=O)C3ON(C4SC(=S)N(C)C4(C)C)C(c4ccc(Cl)cc4)C3C2=O)cc1 (stereo not given) returned HMGR II inh inactive, INS promoter inh inactive, Yeast lifespan up inactive, Yeast growth inh inactive and RAM network inh inactive.
`O=C(NCc1ccc2c(c1)OCO2)c1ccc(CSCc2ccc(Cl)cc2)o1` gave HMGR II inh inactive, INS promoter inh inactive, Yeast lifespan up inactive, Yeast growth inh inactive and RAM network inh inactive.
For COC(=O)c1ccc(CNC(=O)COC(=O)Cc2ccsc2)cc1 the results were HMGR II inh inactive and RAM network inh inactive.
Oc1c(Br)cc(Br)cc1C=Nc1ccc2c(c1)OCO2 was read as HMGR II inh inactive, INS promoter inh inactive, Yeast lifespan up inactive, Yeast growth inh 97 and RAM network inh inactive.
COC(=O)c1ccc(COc2cc(O)c3c(c2)OC(C)(C)CC3=O)cc1 was read as HMGR II inh inactive, INS promoter inh inactive, Yeast lifespan up inactive, Yeast growth inh inactive and RAM network inh 10.
`CCCCOC(=O)Nc1nc2ccccc2s1` gave HMGR II inh inactive, INS promoter inh inactive, Yeast lifespan up inactive, Yeast growth inh inactive and RAM network inh inactive.
CN1/C(=C\C=C2/SC(=S)N(CC(=O)O)C2=O)C(C)(C)c2ccccc21 was read as HMGR II inh inactive and RAM network inh 9.1.
`O=S(=O)(Nc1ccc(-n2cccc2)cc1)c1ccc(Cl)cc1Cl` gave HMGR II inh inactive, INS promoter inh inactive, Yeast lifespan up inactive, Yeast growth inh 74 and RAM network inh inactive.
For CCOc1cc(S(=O)(=O)n2cc(-c3ccc(F)cc3)c(N)n2)cc(OCC)c1OCC the results were HMGR II inh inactive, INS promoter inh inactive, Yeast lifespan up inactive, Yeast growth inh inactive and RAM network inh 9.0.
For Cn1cc([N+](=O)[O-])c(C(=O)Nc2ccc(-c3nc4ccccc4[nH]3)cc2)n1 the results were HMGR II inh 12, Yeast lifespan up inactive, Yeast growth inh inactive and RAM network inh inactive.
For CC1=NN(Cc2ccccc2)C(=O)C1 the results were HMGR II inh inactive, INS promoter inh inactive, Yeast lifespan up inactive, Yeast growth inh inactive and RAM network inh inactive.
Screening Cc1cc(N=Nc2ccccc2)c(NCC(O)C(O)C(O)CO)cc1C (stereo not given) returned HMGR II inh inactive, INS promoter inh 82.3 and RAM network inh 10.1.
`NC(=O)C1CCN(C(=S)NCCc2ccccc2)CC1` gave HMGR II inh inactive and RAM network inh inactive.
Screening CN(Cc1cccc2ccccc12)C(=O)c1cc(COc2c(F)cccc2F)on1 returned HMGR II inh inactive and RAM network inh inactive.
Cc1ccc(C(=O)NC(=S)Nc2cccc(NC(=O)c3ccccc3)c2)cc1[N+](=O)[O-] was read as HMGR II inh inactive, INS promoter inh inactive, Yeast lifespan up inactive, Yeast growth inh inactive and RAM network inh 10.
`CC(=O)NN1C(=O)/C(=C/c2ccc(C(C)C)cc2)SC1=S` gave HMGR II inh inactive, INS promoter inh inactive, Yeast lifespan up inactive, Yeast growth inh inactive and RAM network inh inactive.
Screening Cc1cccc(OCC(=O)NNC(=O)CCc2ccccc2)c1 returned HMGR II inh 53 and RAM network inh inactive.

Source: PubChem BioAssay (several laboratories)
